Here are results for 16 compounds from PubChem BioAssay.

The nature of experiment [1]: Her2 expression decrease, cell viability multiplex – SKBR3 breast tumor cells, AlphaScreen, ATP viability, primary screen (AID 461;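 active = Her2 level under about 52% in both replicate screens, with viability over 70% of control, limit read from the data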;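 as to Her2 level: lower value means less Her2 protein in the cells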;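 as to viability: percent of carrier control wells set as 100% viability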). To be noted: SKBR3 Her2 protein level, 18-24 h, measured here: SKBR3 viability, ATP luminescence, at 10 µM. In general terms: Alpha assays give light when donor and acceptor beads are brought close together.
Experiment [2] deals with Receptor tyrosine-protein kinase erbB-2 (Homo sapiens) (UniProt P04626). The experiment is described as above. The note with it: 18-24 h, at 10 µM, stronger effect = lower value.
Chain of Receptor tyrosine-protein kinase erbB-2 (Homo sapiens) (P04626 whole entry, looked up): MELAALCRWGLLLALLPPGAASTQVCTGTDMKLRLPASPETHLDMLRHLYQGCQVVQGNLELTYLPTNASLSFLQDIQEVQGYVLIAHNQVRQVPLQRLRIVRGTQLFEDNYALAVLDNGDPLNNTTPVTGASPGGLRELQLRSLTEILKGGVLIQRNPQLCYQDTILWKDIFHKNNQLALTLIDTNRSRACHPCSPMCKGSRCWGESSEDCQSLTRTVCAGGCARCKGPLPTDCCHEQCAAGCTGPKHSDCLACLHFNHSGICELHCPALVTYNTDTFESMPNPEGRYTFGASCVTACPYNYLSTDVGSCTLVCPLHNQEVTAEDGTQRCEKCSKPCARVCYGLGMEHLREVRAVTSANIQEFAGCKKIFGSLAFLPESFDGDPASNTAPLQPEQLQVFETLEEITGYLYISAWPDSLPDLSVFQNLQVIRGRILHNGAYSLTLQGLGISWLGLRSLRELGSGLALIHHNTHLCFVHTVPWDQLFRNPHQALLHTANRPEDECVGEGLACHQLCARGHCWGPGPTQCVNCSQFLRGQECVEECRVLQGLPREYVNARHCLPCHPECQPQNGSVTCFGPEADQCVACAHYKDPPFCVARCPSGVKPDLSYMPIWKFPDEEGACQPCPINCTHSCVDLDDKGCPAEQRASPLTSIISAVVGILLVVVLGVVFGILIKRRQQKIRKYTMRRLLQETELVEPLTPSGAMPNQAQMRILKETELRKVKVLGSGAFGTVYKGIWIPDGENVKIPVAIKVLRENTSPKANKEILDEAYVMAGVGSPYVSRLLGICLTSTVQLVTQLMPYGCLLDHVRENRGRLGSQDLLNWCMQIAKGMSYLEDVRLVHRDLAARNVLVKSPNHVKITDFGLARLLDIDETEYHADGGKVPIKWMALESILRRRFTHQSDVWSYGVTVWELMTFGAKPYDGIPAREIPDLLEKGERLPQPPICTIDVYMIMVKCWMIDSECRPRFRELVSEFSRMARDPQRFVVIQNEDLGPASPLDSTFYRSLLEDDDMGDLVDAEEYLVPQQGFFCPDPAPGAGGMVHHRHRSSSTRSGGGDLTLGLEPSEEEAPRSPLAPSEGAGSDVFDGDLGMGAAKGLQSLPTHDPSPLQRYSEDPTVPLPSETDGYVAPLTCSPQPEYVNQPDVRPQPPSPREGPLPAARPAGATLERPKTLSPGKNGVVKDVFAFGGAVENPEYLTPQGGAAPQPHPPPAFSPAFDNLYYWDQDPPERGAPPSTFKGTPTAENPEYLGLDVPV
Experiment [3] in a line: reduced viability of SK-BR-3 breast cancer cells – cell-based, 24 h, human, pilot screen (AID 572).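 Also: compound exposure lasted between 18 and 24 h rather than exactly 24 h; 100% = carrier-treated control wells.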 To be noted: SK-BR-3 viability, CellTiter-Glo luminescence, at 10 µM, stronger effect = lower value. On the technique in general: In ATP-based viability assays light output follows the ATP content of the culture.
The nature of experiment [4]: HUVEC growth inhibition – cell-based, human, primary screen (AID 575;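 active = viability at or below 30% in both replicate assays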;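 also: 100% = median of untreated cell wells with 0.1% DMSO on each plate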). To be noted: HUVEC proliferation, CellTiter-Glo luminescence, 72 h; at 10 µM; stronger effect = lower value. In a few lines:
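Test system: primary human umbilical vein endothelial cells. Quantity: 1250 cells/well. Compound: single 10 µM dose, 0.1% DMSO, from 5x medium stock. Timing: 72 h treatment at 37 °C. Detection: ATP-based CellTiter-Glo luminescent read. Benchmarks: vehicle and MePR control wells. Format: 384-well plates coated with collagen.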

Experiment [5] in a line: H69AR cell proliferation blockers – human, duplicate replicates, primary screen (AID 580;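 active = viability at or under a set limit in both replicates, limit being median viability minus 3 SD, cut at about 48% in these data, passing the limit was not always enough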;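 also: 100% = mean luminescence of untreated wells and 0% = no signal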). To be noted: H69AR lung tumor cells viability, ATP luminescence, 72 h; at 10 µM; stronger effect = lower value.
Experiment [6] in a line: MRP1 drug-resistance reversers in H69AR cells – cell-based, doxorubicin co-treatment, pilot screen (AID 601;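 active = viability loss from added drug above about 55%, and viability with drug at most 40%, in both replicates, limit read from the data, passing the limit was not always enough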). The note with it: CellTiter-Glo, 72 h, at 10 µM; for differential viability (reversal): stronger effect = higher value.
Experiment [7] in a line: yeast transport mutant growth inhibition pilot in 384-well plates, post-Golgi transport modulator project (AID 636; in the data active = inhibition above about 31%). The note with it: absorbance 615 nm, about 18 h, stronger effect = higher value.
A short description of experiment [8]: growth suppression of yeast trafficking mutant, preliminary HTS, modulators of trafficking downstream of Golgi apparatus project, 1536-format plate, OD 615 nm (AID 637; in the data active = inhibition above about 30%). The note with it: yeast transport mutant growth, absorbance 615 nm, 18 h; stronger effect = higher value.
The mark [9] stands for this setting: H69AR cells + 2 uM doxorubicin, measured here: viability with 2 uM doxorubicin, stronger effect = lower value.
Where [10] appears, read: H69AR cells, compound alone cytotoxicity.

Calls of active or inactive are those of the source.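 The calls were made as follows, unless noted: active = viability at or below 10% of carrier control in both of two separate runs; inconclusive = viability at or below 10% in only one of the two runs; inactive = the rest.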

For orientation: viability means a read-out of living cells in per cent, often relative to untreated cells. A word on the inhibition: it is the change of the read-out against control, counted positive when it falls.

With `N#Cc1cnc(SCC(=O)Nc2ccccc2C(F)(F)F)nc1N`, the viability in experiment [1] is 88.5%; in experiment [3] it was 88.5% (inactive); in experiment [4], 99.7% (inactive); in experiment [5] it was 90.2% (inactive); in experiment [6] (setting [9]) it was 88.5%; in experiment [6] (setting [10]), 90.2%. Further, in experiment [2], the Her2 level is 81.5% (inactive). Moreover, the differential viability (reversal) in experiment [6] (H69AR cells + 2 uM doxorubicin) is 1.73% (inactive). In addition, the figures for the inhibition in experiment [7] and in experiment [8] were -4.4% (inactive) and 5.9% (inactive), respectively.
For the compound `Cc1ccccc1CNS(=O)(=O)c1ccc2c(c1)OCCO2`, the viability was 95.5% in experiment [1]; 95.5% (inactive) in experiment [3]; 83.6% (inactive) in experiment [4]; 109% (inactive) in experiment [5]; 92% in experiment [6] (setting [9]); 109% in experiment [6] (setting [10]). For the same compound, the Her2 level in experiment [2] was 104% (inactive). Besides, in experiment [6] (H69AR cells + 2 uM doxorubicin), the differential viability (reversal) is 17.3% (inactive). Further, the inhibition was -5.47% (inactive) in experiment [7] and -6.77% (inactive) in experiment [8].
As to `Cc1[nH]c(=O)[nH]c(=O)c1S(=O)(=O)N1CCCC(C(=O)NCc2ccco2)C1` (stereo not given), the viability in experiment [1] is 102%; in experiment [3], 102% (inactive); in experiment [4] it was 96.3% (inactive); in experiment [5], 86.4% (inactive); in experiment [6] (setting [9]) it was 88.1%; in experiment [6] (setting [10]) it was 86.4%. Also, the Her2 level in experiment [2] is 80% (inactive). Moreover, the differential viability (reversal) in experiment [6] (H69AR cells + 2 uM doxorubicin) was -1.73% (inactive). Moreover, the inhibition in experiment [7] was -3.82% (inactive); in experiment [8], 0.67% (inactive).
With `CN1CCN(C(c2cccc(C(F)(F)F)c2)c2nnnn2C(C)(C)C)CC1` (stereo not given), the viability in experiment [1] was 94.5%; in experiment [3] it was 94.5% (inactive); in experiment [4], 102% (inactive); in experiment [5], 91.5% (inactive); in experiment [6] (setting [9]), 89.7%; in experiment [6] (setting [10]), 91.5%. In addition, the Her2 level in experiment [2] was 86.5% (inactive). Besides, the differential viability (reversal) in experiment [6] (H69AR cells + 2 uM doxorubicin) is 1.82% (inactive). Moreover, the inhibition in experiment [7] was -4.8% (inactive); in experiment [8], 0.82% (inactive).
As for `COc1ccc(C2=Nn3c(nnc3-c3cccnc3)SC2)cc1`, the viability is 83.5% in experiment [1]; 83.5% (inactive) in experiment [3]; 97.1% (inactive) in experiment [4]; 64.7% (inactive) in experiment [5]; 81.2% in experiment [6] (setting [9]); 64.7% in experiment [6] (setting [10]). Also, the Her2 level in experiment [2] was 93.5% (inactive). In addition, the differential viability (reversal) in experiment [6] (H69AR cells + 2 uM doxorubicin) was -16.5% (inactive). In addition, the inhibition in experiment [7] was -6.32% (inactive); in experiment [8] it was 0.48% (inactive).
Consider `CC1C(O)=C(c2nc3ccccc3[nH]2)C(=N)N1c1ccccc1` (stereo not given), for which the viability in experiment [1] is 110%; in experiment [3] it was 110% (inactive); in experiment [4] it was 50.5% (inactive); in experiment [5] it was 16% (active); in experiment [6] (setting [9]) it was 55%; in experiment [6] (setting [10]), 16%. Besides, the Her2 level in experiment [2] is 83% (inactive). In addition, the differential viability (reversal) in experiment [6] (H69AR cells + 2 uM doxorubicin) was -39% (inactive). Also, the inhibition is -6.71% (inactive) in experiment [7] and -10.6% (inactive) in experiment [8].
On to `CCOC(=O)N1CCC2(CC1)CC(=O)c1c(ccc3oc(C(=O)O)c(C)c13)O2`, for which the viability in experiment [1] is 118%; in experiment [3] it was 118% (inactive); in experiment [4] it was 111% (inactive); in experiment [5], 92.3% (inactive); in experiment [6] (setting [9]), 88.7%; in experiment [6] (setting [10]), 92.3%. In experiment [2], the Her2 level is 96% (inactive). Moreover, the differential viability (reversal) in experiment [6] (H69AR cells + 2 uM doxorubicin) was 3.56% (inactive). The values for the inhibition in experiment [7] and in experiment [8] were -0.79% (inactive) and -4.55% (inactive), respectively.
As for `COc1cc(OC)c(C2C(C#N)=C(N)OC3=C2C(=O)CC(C)(C)C3)cc1OC` (stereo not given), the viability in experiment [1] was 85.5%; in experiment [3], 85.5% (inactive); in experiment [4] it was 61.9% (inactive); in experiment [5], 83.2% (inactive); in experiment [6] (setting [9]) it was 84.7%; in experiment [6] (setting [10]) it was 83.2%. For the same compound, the Her2 level in experiment [2] was 106% (inactive). Moreover, the differential viability (reversal) in experiment [6] (H69AR cells + 2 uM doxorubicin) was -1.53% (inactive). Also, the values for the inhibition in experiment [7] and in experiment [8] were 0.91% (inactive) and -9.02% (inactive), respectively.
In the case of `CCCCP(=O)(CCCC)c1ccccc1C(=O)O`, the viability in experiment [1] is 110%; in experiment [3] it was 110% (inactive); in experiment [4], 90% (inactive); in experiment [5], 107% (inactive); in experiment [6] (setting [9]) it was 94.2%; in experiment [6] (setting [10]) it was 107%. In experiment [2], the Her2 level was 104% (inactive). In addition, the differential viability (reversal) in experiment [6] (H69AR cells + 2 uM doxorubicin) is 12.9% (inactive). Besides, the results for the inhibition in experiment [7] and in experiment [8] were 1.82% (inactive) and -2.46% (inactive), respectively.
`CS(=O)(=O)N(CC(=O)Nc1ccc2c(c1)OCCO2)Cc1ccccc1`: the viability in experiment [1] was 93.5%; in experiment [3], 93.5% (inactive); in experiment [4], 107% (inactive); in experiment [5], 99.5% (inactive); in experiment [6] (setting [9]), 87.2%; in experiment [6] (setting [10]), 99.5%. Besides, the Her2 level in experiment [2] was 92% (inactive). The differential viability (reversal) in experiment [6] (H69AR cells + 2 uM doxorubicin) was 12.3% (inactive). The inhibition in experiment [7] was -4.93% (inactive); in experiment [8], -0.79% (inactive).
`CCN(CC)CCNC(=O)CCn1c(=S)[nH]c2cc3c(cc2c1=O)OCO3`: the viability in experiment [1] was 79%; in experiment [3] it was 79% (inactive); in experiment [4], 89.8% (inactive); in experiment [5], 90.1% (inactive); in experiment [6] (setting [9]), 89.8%; in experiment [6] (setting [10]), 90.1%. In addition, the Her2 level in experiment [2] was 89.5% (inactive). Besides, the differential viability (reversal) in experiment [6] (H69AR cells + 2 uM doxorubicin) is 0.295% (inactive). In addition, the inhibition in experiment [7] is -4.59% (inactive); in experiment [8] it was -2.3% (inactive).
As to `CCOc1ccccc1CN1C(=O)c2ccccc2C1C(=O)NCC1CCCO1` (stereo not given), the viability in experiment [1] was 104%; in experiment [3], 104% (inactive); in experiment [4] it was 98.3% (inactive); in experiment [5], 101% (inactive); in experiment [6] (setting [9]), 105%; in experiment [6] (setting [10]) it was 101%. The Her2 level in experiment [2] was 104% (inactive). For the same compound, in experiment [6] (H69AR cells + 2 uM doxorubicin), the differential viability (reversal) is -4.52% (inactive). In addition, the inhibition is -1.47% (inactive) in experiment [7] and -0.32% (inactive) in experiment [8].
For the compound `COc1ccccc1NC(=O)CSc1nnc(CC(=O)Nc2ccccc2)n1C`, the viability in experiment [1] was 96%; in experiment [3] it was 96% (inactive); in experiment [4] it was 113% (inactive); in experiment [5], 91% (inactive); in experiment [6] (setting [9]), 93.1%; in experiment [6] (setting [10]), 91%. Moreover, in experiment [2], the Her2 level is 80.5% (inactive). The differential viability (reversal) in experiment [6] (H69AR cells + 2 uM doxorubicin) is -2.08% (inactive). The inhibition in experiment [7] is -2.99% (inactive); in experiment [8] it was -2% (inactive).
For the compound `O=C(CCn1c(=O)sc2ccccc21)NC1=NCCS1`, the viability in experiment [1] was 84%; in experiment [3] it was 84% (inactive); in experiment [4], 94.6% (inactive); in experiment [5], 91.6% (inactive); in experiment [6] (setting [9]) it was 86.9%; in experiment [6] (setting [10]), 91.6%. Further, the Her2 level in experiment [2] is 96% (inactive). Moreover, in experiment [6] (H69AR cells + 2 uM doxorubicin), the differential viability (reversal) is 4.68% (inactive). In addition, the inhibition in experiment [7] was -1.87% (inactive); in experiment [8], -6.72% (inactive).
As for `CCNC(=O)COc1ccc(Br)cc1Cl`, the viability in experiment [1] is 96%; in experiment [3], 96% (inactive); in experiment [4], 92.1% (inactive); in experiment [5] it was 93.2% (inactive); in experiment [6] (setting [9]), 97.6%; in experiment [6] (setting [10]) it was 93.2%. Further, the Her2 level in experiment [2] was 91% (inactive). The differential viability (reversal) in experiment [6] (H69AR cells + 2 uM doxorubicin) was -4.36% (inactive). The results for the inhibition in experiment [7] and in experiment [8] were -5% (inactive) and -1.9% (inactive), respectively.
In the case of `COc1cc(S(=O)(=O)n2nnc3ccccc32)c(OC)cc1Cl`, the viability in experiment [1] is 96%; in experiment [3] it was 96% (inactive); in experiment [4], 77% (inactive); in experiment [5], 84.9% (inactive); in experiment [6] (setting [9]) it was 87.9%; in experiment [6] (setting [10]) it was 84.9%. Further, the Her2 level in experiment [2] was 81.5% (inactive). Besides, in experiment [6] (H69AR cells + 2 uM doxorubicin), the differential viability (reversal) was -3.02% (inactive). Besides, the inhibition in experiment [7] was -2.8% (inactive); in experiment [8] it was 41.8% (active).
